Among the data in ChEMBL document CHEMBL2424622, “Development of amino-pyrimidine inhibitors of c-Jun N-terminal kinase (JNK): kinase profiling guided optimization of a 1,2,3-benzotriazole lead” (Bioorg Med Chem Lett, 2013) are inhibition values, retold here.

In assay [1] the target is 5'-AMP-activated protein kinase catalytic subunit alpha-2 (Homo sapiens) (UniProt P54646). Nature of the assay: Competitive binding affinity to AMPKalpha2 (unknown origin) at 10 uM in presence of ATP relative to control. In a few lines: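 In vitro ATP-site competition binding assay across a diverse panel of 128 kinases, with each compound tested at a single concentration. Kinase binding is expressed relative to control.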

Assay [2] relates to T1, Receptor-type tyrosine-protein kinase FLT3 (Homo sapiens), P36888 [D835Y].
T1 sequence (whole entry): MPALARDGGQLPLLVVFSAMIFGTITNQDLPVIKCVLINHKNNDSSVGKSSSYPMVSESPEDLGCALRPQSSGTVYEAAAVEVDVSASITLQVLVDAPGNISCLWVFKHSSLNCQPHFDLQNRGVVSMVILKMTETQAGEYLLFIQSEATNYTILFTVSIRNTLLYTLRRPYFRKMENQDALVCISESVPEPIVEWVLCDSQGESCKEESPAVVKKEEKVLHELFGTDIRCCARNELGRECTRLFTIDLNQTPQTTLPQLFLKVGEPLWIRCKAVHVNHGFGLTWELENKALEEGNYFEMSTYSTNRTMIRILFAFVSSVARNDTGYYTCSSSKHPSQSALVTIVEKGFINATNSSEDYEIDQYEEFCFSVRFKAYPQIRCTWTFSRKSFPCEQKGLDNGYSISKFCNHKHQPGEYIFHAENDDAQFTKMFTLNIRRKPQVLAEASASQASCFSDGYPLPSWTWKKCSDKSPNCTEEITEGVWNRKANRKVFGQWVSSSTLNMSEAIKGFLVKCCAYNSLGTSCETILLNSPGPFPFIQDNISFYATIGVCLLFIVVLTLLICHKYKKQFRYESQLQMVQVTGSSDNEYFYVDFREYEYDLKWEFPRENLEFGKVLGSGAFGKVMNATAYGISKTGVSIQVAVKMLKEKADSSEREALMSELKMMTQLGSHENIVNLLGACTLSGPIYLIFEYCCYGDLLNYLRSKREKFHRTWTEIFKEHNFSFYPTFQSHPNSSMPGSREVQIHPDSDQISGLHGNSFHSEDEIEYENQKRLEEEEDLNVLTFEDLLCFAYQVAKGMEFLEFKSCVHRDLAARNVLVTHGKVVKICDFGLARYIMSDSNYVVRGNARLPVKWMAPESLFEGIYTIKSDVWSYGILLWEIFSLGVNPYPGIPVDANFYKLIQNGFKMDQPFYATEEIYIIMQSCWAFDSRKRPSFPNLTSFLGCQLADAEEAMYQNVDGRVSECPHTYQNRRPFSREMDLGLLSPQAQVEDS
Nature of the assay: Competitive binding affinity to FLT3 D835Y mutant (unknown origin) at 10 uM in presence of ATP relative to control.

The target of assay [3] is Activin receptor type-1-like (Homo sapiens) (UniProt P37023). Kind of assay: Competitive binding affinity to ACVRL1 (unknown origin) at 10 uM in presence of ATP relative to control.
In assay [4] the target is Maternal embryonic leucine zipper kinase (Homo sapiens) (UniProt Q14680). Nature of the assay: Competitive binding affinity to MELK (unknown origin) at 10 uM in presence of ATP relative to control.
In assay [5] the target is T2, Activin receptor type-1 (Homo sapiens) (UniProt Q04771).
T2 sequence (whole entry): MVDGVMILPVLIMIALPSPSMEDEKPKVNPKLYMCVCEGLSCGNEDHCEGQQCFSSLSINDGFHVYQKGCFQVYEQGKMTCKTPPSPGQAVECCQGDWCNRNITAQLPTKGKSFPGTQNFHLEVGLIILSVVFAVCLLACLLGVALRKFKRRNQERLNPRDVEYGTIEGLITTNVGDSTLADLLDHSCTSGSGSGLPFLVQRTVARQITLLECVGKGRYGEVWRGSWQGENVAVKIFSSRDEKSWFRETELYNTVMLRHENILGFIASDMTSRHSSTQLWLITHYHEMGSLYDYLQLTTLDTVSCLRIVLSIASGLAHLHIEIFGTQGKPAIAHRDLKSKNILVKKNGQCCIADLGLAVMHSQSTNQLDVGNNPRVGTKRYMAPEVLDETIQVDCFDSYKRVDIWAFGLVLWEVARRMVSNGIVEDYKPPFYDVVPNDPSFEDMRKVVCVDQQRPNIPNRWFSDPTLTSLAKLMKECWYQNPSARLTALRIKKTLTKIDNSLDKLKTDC
Kind of assay: Competitive binding affinity to ACVR1 (unknown origin) at 10 uM in presence of ATP relative to control.

The target in assay [6] is Activin receptor type-2A (Homo sapiens) (UniProt P27037). Kind of assay: Competitive binding affinity to ACVR2A (unknown origin) at 10 uM in presence of ATP relative to control.
The target in assay [7] is Serine/threonine-protein kinase 32C (Homo sapiens) (UniProt Q86UX6). Nature of the assay: Competitive binding affinity to YANK3 (unknown origin) at 10 uM in presence of ATP relative to control.
For assay [8], the target named is Mitogen-activated protein kinase kinase kinase 9 (Homo sapiens) (UniProt P80192). Kind of assay: Competitive binding affinity to MLK1 (unknown origin) at 10 uM in presence of ATP relative to control.
The target of assay [9] is Cyclin-dependent kinase 8 (Homo sapiens) (UniProt P49336). Nature of the assay: Competitive binding affinity to CDK8 (unknown origin) at 10 uM in presence of ATP relative to control.
Assay [10] concerns the target T3, Dual specificity mitogen-activated protein kinase kinase 6 (Homo sapiens) (UniProt P52564).
T3 sequence (whole entry): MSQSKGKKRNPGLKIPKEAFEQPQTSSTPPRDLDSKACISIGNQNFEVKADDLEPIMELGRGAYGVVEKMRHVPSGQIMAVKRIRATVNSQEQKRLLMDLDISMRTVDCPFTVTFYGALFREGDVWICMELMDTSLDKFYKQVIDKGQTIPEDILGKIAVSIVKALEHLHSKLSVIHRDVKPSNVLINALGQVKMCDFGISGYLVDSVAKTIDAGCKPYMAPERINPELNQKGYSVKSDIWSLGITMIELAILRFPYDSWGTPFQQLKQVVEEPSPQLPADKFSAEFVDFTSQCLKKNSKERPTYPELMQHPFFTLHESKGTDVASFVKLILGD
Kind of assay: Competitive binding affinity to MEK6 (unknown origin) at 10 uM in presence of ATP relative to control.

Where only a bound is given, the exact number is not on record here.

Chain of Serine/threonine-protein kinase 32C (Homo sapiens) (Q86UX6 whole entry): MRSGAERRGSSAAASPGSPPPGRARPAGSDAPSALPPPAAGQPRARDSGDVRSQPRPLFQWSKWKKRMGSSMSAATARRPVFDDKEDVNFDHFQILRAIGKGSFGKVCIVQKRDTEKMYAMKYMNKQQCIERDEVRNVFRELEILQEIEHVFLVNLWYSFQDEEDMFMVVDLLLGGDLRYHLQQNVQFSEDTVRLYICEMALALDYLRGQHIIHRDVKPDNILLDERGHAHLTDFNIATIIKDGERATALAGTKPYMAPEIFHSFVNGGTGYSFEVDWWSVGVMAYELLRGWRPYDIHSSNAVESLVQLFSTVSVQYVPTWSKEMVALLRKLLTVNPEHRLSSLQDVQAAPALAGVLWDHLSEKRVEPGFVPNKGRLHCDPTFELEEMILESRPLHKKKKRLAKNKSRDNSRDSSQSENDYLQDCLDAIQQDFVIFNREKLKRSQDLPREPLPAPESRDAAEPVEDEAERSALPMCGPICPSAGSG
Chain of Activin receptor type-2A (Homo sapiens) (P27037 whole entry): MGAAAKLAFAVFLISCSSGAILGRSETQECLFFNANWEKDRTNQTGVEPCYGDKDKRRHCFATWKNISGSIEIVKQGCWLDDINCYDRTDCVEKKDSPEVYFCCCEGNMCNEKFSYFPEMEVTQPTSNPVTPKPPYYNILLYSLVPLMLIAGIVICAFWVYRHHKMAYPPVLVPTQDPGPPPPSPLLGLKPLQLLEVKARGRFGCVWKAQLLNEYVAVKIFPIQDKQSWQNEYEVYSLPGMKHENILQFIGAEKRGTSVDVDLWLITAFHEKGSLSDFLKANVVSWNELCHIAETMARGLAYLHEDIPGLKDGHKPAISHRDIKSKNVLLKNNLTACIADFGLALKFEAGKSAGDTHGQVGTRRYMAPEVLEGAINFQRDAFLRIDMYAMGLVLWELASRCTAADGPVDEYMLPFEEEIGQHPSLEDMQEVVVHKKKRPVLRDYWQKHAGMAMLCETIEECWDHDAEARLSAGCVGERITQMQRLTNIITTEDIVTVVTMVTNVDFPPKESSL
Chain of Maternal embryonic leucine zipper kinase (Homo sapiens) (Q14680 whole entry, looked up): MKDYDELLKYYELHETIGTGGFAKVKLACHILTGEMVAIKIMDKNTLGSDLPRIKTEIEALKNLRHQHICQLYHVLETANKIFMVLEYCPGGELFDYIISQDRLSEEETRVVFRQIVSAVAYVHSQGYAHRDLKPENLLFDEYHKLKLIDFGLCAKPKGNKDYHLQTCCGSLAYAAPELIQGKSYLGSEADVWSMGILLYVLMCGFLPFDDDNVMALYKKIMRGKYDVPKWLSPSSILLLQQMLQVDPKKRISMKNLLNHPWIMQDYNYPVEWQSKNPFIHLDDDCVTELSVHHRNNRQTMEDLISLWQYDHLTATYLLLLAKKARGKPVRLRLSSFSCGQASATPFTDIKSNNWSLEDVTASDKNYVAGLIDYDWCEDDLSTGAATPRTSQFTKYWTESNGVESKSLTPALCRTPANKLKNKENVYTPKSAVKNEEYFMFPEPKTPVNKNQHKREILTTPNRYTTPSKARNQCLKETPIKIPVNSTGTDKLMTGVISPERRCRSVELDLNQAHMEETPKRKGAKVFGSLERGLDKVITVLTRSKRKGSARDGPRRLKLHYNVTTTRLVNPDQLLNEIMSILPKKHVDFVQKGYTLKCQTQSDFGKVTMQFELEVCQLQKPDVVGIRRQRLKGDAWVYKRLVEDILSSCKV
Chain of Cyclin-dependent kinase 8 (Homo sapiens) (P49336 whole entry): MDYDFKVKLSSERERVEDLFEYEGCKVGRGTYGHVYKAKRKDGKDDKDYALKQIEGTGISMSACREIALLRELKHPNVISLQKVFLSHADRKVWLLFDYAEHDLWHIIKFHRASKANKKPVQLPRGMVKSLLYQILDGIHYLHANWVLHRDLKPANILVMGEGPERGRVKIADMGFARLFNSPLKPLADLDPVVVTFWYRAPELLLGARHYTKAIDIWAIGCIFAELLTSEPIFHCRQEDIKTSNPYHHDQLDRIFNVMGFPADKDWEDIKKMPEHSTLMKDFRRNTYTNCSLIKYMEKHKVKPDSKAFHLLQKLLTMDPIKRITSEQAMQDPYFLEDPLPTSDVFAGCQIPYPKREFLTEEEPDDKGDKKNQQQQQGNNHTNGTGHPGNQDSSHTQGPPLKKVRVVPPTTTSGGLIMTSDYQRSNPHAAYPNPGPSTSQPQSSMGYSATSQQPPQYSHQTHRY
Chain of Activin receptor type-1-like (Homo sapiens) (P37023 whole entry): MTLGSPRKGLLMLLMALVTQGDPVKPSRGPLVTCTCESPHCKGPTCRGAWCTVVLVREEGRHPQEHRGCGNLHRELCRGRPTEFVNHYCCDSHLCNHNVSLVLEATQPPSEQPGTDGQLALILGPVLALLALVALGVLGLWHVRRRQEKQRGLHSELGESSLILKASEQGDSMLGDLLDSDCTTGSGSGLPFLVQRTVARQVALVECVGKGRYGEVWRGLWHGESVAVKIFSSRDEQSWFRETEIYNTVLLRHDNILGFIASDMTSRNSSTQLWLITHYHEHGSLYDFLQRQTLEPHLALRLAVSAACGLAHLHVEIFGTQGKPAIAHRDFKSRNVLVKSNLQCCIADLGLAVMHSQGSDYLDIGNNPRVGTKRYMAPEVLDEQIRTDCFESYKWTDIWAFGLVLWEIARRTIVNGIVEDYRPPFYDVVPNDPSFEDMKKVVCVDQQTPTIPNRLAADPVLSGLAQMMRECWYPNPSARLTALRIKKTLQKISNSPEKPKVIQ
Chain of Mitogen-activated protein kinase kinase kinase 9 (Homo sapiens) (P80192 whole entry, looked up): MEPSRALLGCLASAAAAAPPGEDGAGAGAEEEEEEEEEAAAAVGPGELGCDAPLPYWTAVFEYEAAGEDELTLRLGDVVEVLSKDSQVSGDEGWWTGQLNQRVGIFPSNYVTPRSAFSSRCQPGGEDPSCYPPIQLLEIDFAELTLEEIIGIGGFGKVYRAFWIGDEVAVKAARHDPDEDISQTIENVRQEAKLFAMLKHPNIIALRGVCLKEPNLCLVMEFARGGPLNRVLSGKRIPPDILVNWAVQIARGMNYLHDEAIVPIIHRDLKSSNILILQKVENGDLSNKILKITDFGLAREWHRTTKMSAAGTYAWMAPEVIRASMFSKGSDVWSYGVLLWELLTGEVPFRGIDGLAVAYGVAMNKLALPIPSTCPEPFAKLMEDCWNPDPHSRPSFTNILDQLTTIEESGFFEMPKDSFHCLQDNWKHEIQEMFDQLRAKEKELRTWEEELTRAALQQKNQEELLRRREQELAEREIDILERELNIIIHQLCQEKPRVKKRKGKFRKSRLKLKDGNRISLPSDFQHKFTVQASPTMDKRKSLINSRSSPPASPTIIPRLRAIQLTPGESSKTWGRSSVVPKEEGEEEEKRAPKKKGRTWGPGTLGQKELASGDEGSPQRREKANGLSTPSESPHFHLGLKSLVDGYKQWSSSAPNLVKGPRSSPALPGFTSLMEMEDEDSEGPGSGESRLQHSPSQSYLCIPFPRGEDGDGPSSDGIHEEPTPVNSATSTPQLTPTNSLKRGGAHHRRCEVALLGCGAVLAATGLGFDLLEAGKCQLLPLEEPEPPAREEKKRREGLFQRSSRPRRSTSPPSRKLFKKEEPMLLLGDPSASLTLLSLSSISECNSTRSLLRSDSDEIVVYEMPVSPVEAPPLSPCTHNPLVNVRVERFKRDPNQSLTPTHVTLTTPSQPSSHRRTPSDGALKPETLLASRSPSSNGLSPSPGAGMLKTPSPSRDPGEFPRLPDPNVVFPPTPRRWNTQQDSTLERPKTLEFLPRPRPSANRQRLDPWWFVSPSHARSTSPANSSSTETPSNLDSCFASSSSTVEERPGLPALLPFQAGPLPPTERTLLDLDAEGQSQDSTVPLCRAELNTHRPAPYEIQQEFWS
Chain of 5'-AMP-activated protein kinase catalytic subunit alpha-2 (Homo sapiens) (P54646 whole entry, looked up): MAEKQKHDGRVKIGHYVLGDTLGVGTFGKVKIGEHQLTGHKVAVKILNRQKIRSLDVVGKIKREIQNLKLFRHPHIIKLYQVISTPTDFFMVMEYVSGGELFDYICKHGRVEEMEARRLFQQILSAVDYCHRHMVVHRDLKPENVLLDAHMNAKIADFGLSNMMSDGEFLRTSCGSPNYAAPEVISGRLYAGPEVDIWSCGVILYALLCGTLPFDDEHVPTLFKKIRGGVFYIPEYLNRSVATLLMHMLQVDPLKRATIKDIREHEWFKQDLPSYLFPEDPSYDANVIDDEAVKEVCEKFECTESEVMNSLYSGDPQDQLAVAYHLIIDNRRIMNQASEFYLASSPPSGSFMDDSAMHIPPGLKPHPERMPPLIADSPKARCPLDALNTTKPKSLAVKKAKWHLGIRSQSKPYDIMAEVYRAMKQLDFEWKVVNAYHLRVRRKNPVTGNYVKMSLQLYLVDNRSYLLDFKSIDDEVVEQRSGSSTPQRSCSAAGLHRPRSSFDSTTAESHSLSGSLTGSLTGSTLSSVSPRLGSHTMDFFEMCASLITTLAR

With `O[C@H]1CC[C@H](Nc2nccc(-c3n[nH]c4ccccc34)n2)CC1`, the inhibition in assay [1] was 89%; in assay [2], 100%; in assay [3] it was less than 50%; in [4] it was 94%; in assay [5] it was less than 50%; in assay [6], less than 50%. The inhibition in [7] is less than 50%.
Consider `O[C@H]1CC[C@H](Nc2nccc(-n3ccc4ccccc43)n2)CC1`, for which the inhibition in [1], in assay [8], in assay [2], in assay [9], in assay [3] and in assay [4] was less than 50% in each case. Besides, the inhibition in assay [5] is less than 50%; in [6], less than 50%; in [7], less than 50%; in assay [10], 90%.
As to `O[C@H]1CC[C@H](Nc2nccc(-n3ncc4ccccc43)n2)CC1`, the inhibition was less than 50% in assay [1]; less than 50% in assay [8]; 100% in [2]; less than 50% in assay [9]; less than 50% in assay [3]; 74% in [4]. In addition, the inhibition in assay [5] was less than 50%; in [6] it was less than 50%; in assay [7], less than 50%; in [10], 90%.
Turning to `O[C@H]1CC[C@H](Nc2nccc(-n3nnc4ccccc43)n2)CC1`, the inhibition is 74% in [1]; less than 50% in assay [8]; 99% in assay [2]; 82% in assay [9]; less than 50% in assay [3]; 94% in [4]. Besides, the inhibition in assay [5] is less than 50%; in [6], less than 50%; in assay [7], less than 50%; in assay [10] it was 96%.
For the compound `CS(=O)(=O)CCCOc1cccc2c1ccn2-c1ccnc(N[C@H]2CC[C@H](C(=O)N3CCC(O)CC3)CC2)n1`, the inhibition in assay [10] was greater than 85%.

For orientation: inhibition means the percentage by which the read-out fell short of the control.
